# Experimental data published in ChEMBL document CHEMBL1143876, “Synthesis, analgesic, anti-inflammatory, and antimicrobial activity of some novel pyrimido[4,5-b]quinolin-4-ones” (2008).
# Assays:
# Mus musculus [1] = assay: Analgesic activity in Swiss albino mouse assessed as reaction time at 15 mg/kg, po after 30 mins by hot plate test; format: functional
# Procedure, shortened: (§1)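 Mice of both sexes, 25–30 g, on a hot plate at 53 ± 0.5 °C; reaction time taken to hind-paw lick or jump, 60 s cut-off. Baseline read before dosing. Oral dosing in 10% v/v Tween 80 in water: test agents 15 mg/kg, acetylsalicylic acid 100 mg/kg. Re-read at 15, 30, 60 and 90 min; means ± SE.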
# Mus musculus [2] = assay: Analgesic activity in Swiss albino mouse assessed as reaction time at 15 mg/kg, po after 60 mins by hot plate test; format: functional; procedure, shortened: as §1
# Mus musculus [3] = assay: Analgesic activity in Swiss albino mouse assessed as reaction time at 15 mg/kg, po after 90 mins by hot plate test; format: functional; procedure, shortened: as §1
# Mus musculus [4] = assay: Analgesic activity against acetic acid-induced abdominal constriction in Swiss albino mouse at 15 mg/kg, po after 20 mins by writhing test; format: functional, Abdomen
# Procedure, shortened: (§2)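 Mice of both sexes, 25–30 g, dosed orally in 10% v/v Tween 80 in water. Test agents were given at 15 mg/kg and acetylsalicylic acid at 100 mg/kg. 30 min later, 0.7% acetic acid (10 ml/kg) ip. Writhes counted over 20 min; six per group. % protection = (control mean − treated mean)/control mean ×100; means ± SE.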
# Mus musculus [5] = assay: Analgesic activity against acetic acid-induced abdominal constriction in Swiss albino mouse at 15 mg/kg, po after 20 mins by writhing test relative to acetylsalicylic acid; format: functional, Abdomen; procedure, shortened: as §2
# Escherichia coli [6] = assay: Antimicrobial activity against Escherichia coli at 50 ug/disk after 24 to 28 hrs; format: functional; conditions: read-out: IZ
# Procedure, shortened: (§3)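 Agar disk diffusion: 5 mm paper disks loaded with 50 µg/disk in DMSO. Inhibition zones read after 24–28 h at 37 °C for bacteria, or 5 days at 28 °C for clinical Candida isolates grown on Sabouraud dextrose agar. Zone graded 6–10 mm slight, 11–15 mm moderate, >15 mm high. Reference disks: nalidixic acid 30 µg, nystatin 100 U.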
# Klebsiella pneumoniae [7] = assay: Antimicrobial activity against Klebsiella pneumoniae at 50 ug/disk after 24 to 28 hrs; format: functional; conditions: read-out: IZ; procedure, shortened: as §3
# Pseudomonas aeruginosa [8] = assay: Antimicrobial activity against Pseudomonas aeruginosa at 50 ug/disk after 24 to 28 hrs; format: functional; conditions: read-out: IZ; procedure, shortened: as §3
# Staphylococcus aureus [9] = assay: Antimicrobial activity against Staphylococcus aureus at 50 ug/disk after 24 to 28 hrs; format: functional; conditions: read-out: IZ; procedure, shortened: as §3
# Candida albicans [10] = assay: Antimicrobial activity against Candida albicans at 50 ug/disk after 5 days; format: functional; conditions: 120 h, read-out: IZ; procedure, shortened: as §3
# Nakaseomyces glabratus = assay: Antimicrobial activity against Candida glabrata at 50 ug/disk after 5 days; format: functional; conditions: 120 h, read-out: IZ; procedure, shortened: as §3
# Escherichia coli [11] = assay: Antimicrobial activity against Escherichia coli; format: functional
# Procedure, shortened: (§4)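 MIC found by disk diffusion using disks carrying varying amounts of compound per disk, in DMSO. Incubated 24–28 h at 37 °C for bacteria and 5 days at 28 °C for Candida. MIC given in µg/disk.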
# Klebsiella pneumoniae [12] = assay: Antimicrobial activity against Klebsiella pneumoniae; format: functional; procedure, shortened: as §4
# Pseudomonas aeruginosa [13] = assay: Antimicrobial activity against Pseudomonas aeruginosa; format: functional; procedure, shortened: as §4
# Staphylococcus aureus [14] = assay: Antimicrobial activity against Staphylococcus aureus; format: functional; procedure, shortened: as §4
# Rattus norvegicus [15] = assay: Antiinflammatory activity against carrageenan-induced paw edema in Sprague-Dawley rat at 15 mg/kg, po after 1 hr; format: functional
# Procedure, shortened: (§5)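 Adult male rats, 150–180 g, six per group. Oral dose 1 h before 0.1 ml 1% carrageenin sc into the left hind footpad: test agents 15 mg/kg as suspension, indomethacin 10 mg/kg; vehicle 10% Tween 80. Paw volume by plethysmometer before injection, then hourly for 4 h. Edema % = (Vt−Vc)/Vc; inhibition % = (Ec−Et)/Ec. Potency taken relative to indomethacin. Means ± SE.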
# Rattus norvegicus [16] = assay: Antiinflammatory activity against carrageenan-induced paw edema in Sprague-Dawley rat at 15 mg/kg, po relative to indomethacin after 1 hr; format: functional; procedure, shortened: as §5
# Rattus norvegicus [17] = assay: Antiinflammatory activity against carrageenan-induced paw edema in Sprague-Dawley rat at 15 mg/kg, po after 2 hrs; format: functional; procedure, shortened: as §5
# Rattus norvegicus [18] = assay: Antiinflammatory activity against carrageenan-induced paw edema in Sprague-Dawley rat at 15 mg/kg, po relative to indomethacin after 2 hrs; format: functional; procedure, shortened: as §5
# Rattus norvegicus [19] = assay: Antiinflammatory activity against carrageenan-induced paw edema in Sprague-Dawley rat at 15 mg/kg, po after 3 hrs; format: functional; procedure, shortened: as §5
# Rattus norvegicus [20] = assay: Antiinflammatory activity against carrageenan-induced paw edema in Sprague-Dawley rat at 15 mg/kg, po relative to indomethacin after 3 hrs; format: functional; procedure, shortened: as §5
# Rattus norvegicus [21] = assay: Antiinflammatory activity against carrageenan-induced paw edema in Sprague-Dawley rat at 15 mg/kg, po after 4 hrs; format: functional; procedure, shortened: as §5
# Rattus norvegicus [22] = assay: Antiinflammatory activity against carrageenan-induced paw edema in Sprague-Dawley rat at 15 mg/kg, po relative to indomethacin after 4 hrs; format: functional; procedure, shortened: as §5
# Mus musculus [23] = assay: Analgesic activity in Swiss albino mouse assessed as reaction time at 100 mg/kg, po after 30 mins by hot plate test; format: functional; procedure, shortened: as §1
# Mus musculus [24] = assay: Analgesic activity in Swiss albino mouse assessed as reaction time at 100 mg/kg, po after 60 mins by hot plate test; format: functional; procedure, shortened: as §1
# Mus musculus [25] = assay: Analgesic activity in Swiss albino mouse assessed as reaction time at 100 mg/kg, po after 90 mins by hot plate test; format: functional; procedure, shortened: as §1
# Mus musculus [26] = assay: Analgesic activity against acetic acid-induced abdominal constriction in Swiss albino mouse at 100 mg/kg, po after 20 mins by writhing test; format: functional, Abdomen; procedure, shortened: as §2
# Rattus norvegicus [27] = assay: Antiinflammatory activity against carrageenan-induced paw edema in Sprague-Dawley rat at 10 mg/kg, po after 4 hrs; format: functional; procedure, shortened: as §5
# Rattus norvegicus [28] = assay: Antiinflammatory activity against carrageenan-induced paw edema in Sprague-Dawley rat at 10 mg/kg, po after 1 hr; format: functional; procedure, shortened: as §5
# Rattus norvegicus [29] = assay: Antiinflammatory activity against carrageenan-induced paw edema in Sprague-Dawley rat at 10 mg/kg, po after 2 hrs; format: functional; procedure, shortened: as §5
# Rattus norvegicus [30] = assay: Antiinflammatory activity against carrageenan-induced paw edema in Sprague-Dawley rat at 10 mg/kg, po after 3 hrs; format: functional; procedure, shortened: as §5
# Candida albicans [31] = assay: Antimicrobial activity against Candida albicans; format: functional; procedure, shortened: as §4
SMILES,Time (Mus musculus [1]),Time (Mus musculus [2]),Time (Mus musculus [3]),Activity (Mus musculus [4]),Activity (Mus musculus [5]),zone of inhibition at 50 µg/disc (Escherichia coli [6]),zone of inhibition at 50 µg/disc (Klebsiella pneumoniae [7]),zone of inhibition at 50 µg/disc (Pseudomonas aeruginosa [8]),zone of inhibition at 50 µg/disc (Staphylococcus aureus [9]),inhibition in vivo at 15 mg/kg (Rattus norvegicus [15]),inhibition in vivo at 15 mg/kg (Rattus norvegicus [16]),inhibition in vivo at 15 mg/kg (Rattus norvegicus [17]),inhibition in vivo at 15 mg/kg (Rattus norvegicus [18]),inhibition in vivo at 15 mg/kg (Rattus norvegicus [19]),inhibition in vivo at 15 mg/kg (Rattus norvegicus [20]),inhibition in vivo at 15 mg/kg (Rattus norvegicus [21]),inhibition in vivo at 15 mg/kg (Rattus norvegicus [22]),also measured
O=c1[nH]c(N/N=C\c2ccccc2)nc2nc3c(c(-c4ccccc4)c12)CCCC3,10.08 s,12.52 s,12.68 s,34.9%,67.51%,15 mm,18 mm,14 mm,16 mm,–,–,–,–,–,–,–,–,zone of inhibition at 50 µg/disc (Candida albicans [10]): 7 mm; zone of inhibition at 50 µg/disc (Nakaseomyces glabratus): 7 mm
Nc1n[nH]c2nc3nc4c(c(-c5ccccc5)c3c(=O)n12)CCCC4,5.14 s,6.74 s,7.62 s,57.1%,110.44%,20 mm,22 mm,22 mm,21 mm,10.1%,17.7%,1.2%,2.1%,2.8%,6.6%,9.5%,20.5%,MIC (Escherichia coli [11]): 30 µg; MIC (Klebsiella pneumoniae [12]): 30 µg; MIC (Pseudomonas aeruginosa [13]): 30 µg; MIC (Staphylococcus aureus [14]): 30 µg
O=c1[nH]c(=S)[nH]c2nc3c(c(-c4ccc(Cl)cc4)c12)CCCC3,–,–,–,–,–,13 mm,14 mm,14 mm,13 mm,–,–,–,–,–,–,–,–,–
O=c1[nH]c(=S)[nH]c2nc3c(c(-c4ccccc4)c12)CCCC3,8.65 s,10.98 s,11.12 s,35.4%,68.47%,12 mm,14 mm,15 mm,13 mm,–,–,–,–,–,–,–,–,–
CC(=O)Oc1ccccc1C(=O)O [ASPIRIN],–,–,–,–,–,–,–,–,–,–,–,–,–,–,–,–,–,Time (Mus musculus [23]): 10.03 s; Time (Mus musculus [24]): 11.39 s; Time (Mus musculus [25]): 13.15 s; Activity (Mus musculus [26]): 51.7%
NNc1nc2nc3c(c(-c4ccccc4)c2c(=O)[nH]1)CCCC3,7.54 s,10.61 s,12 s,52.9%,102.32%,13 mm,13 mm,15 mm,11 mm,30.5%,53.5%,20.8%,35.7%,21.8%,51.1%,18.6%,40.1%,–
COc1ccc2c(c1)c(CC(=O)O)c(C)n2C(=O)c1ccc(Cl)cc1 [INDOMETHACIN],–,–,–,–,–,–,–,–,–,–,–,–,–,–,–,–,–,inhibition in vivo at 10 mg/kg (Rattus norvegicus [27]): 46.4%; inhibition in vivo at 10 mg/kg (Rattus norvegicus [28]): 56.9%; inhibition in vivo at 10 mg/kg (Rattus norvegicus [29]): 58.2%; inhibition in vivo at 10 mg/kg (Rattus norvegicus [30]): 42.6%
CC(=O)NNc1nc2nc3c(c(-c4ccccc4)c2c(=O)[nH]1)CCCC3,8.62 s,8.06 s,9.22 s,60.4%,116.83%,20 mm,18 mm,22 mm,19 mm,25.9%,45.5%,22.8%,39.2%,23.9%,55.9%,21.8%,46.9%,zone of inhibition at 50 µg/disc (Candida albicans [10]): 17 mm; zone of inhibition at 50 µg/disc (Nakaseomyces glabratus): 16 mm; MIC (Escherichia coli [11]): 20 µg; MIC (Klebsiella pneumoniae [12]): 20 µg; MIC (Pseudomonas aeruginosa [13]): 20 µg; MIC (Staphylococcus aureus [14]): 20 µg; MIC (Candida albicans [31]): 50 µg
